# Results taken from ChEMBL document CHEMBL3779876, “Synthesis and biological evaluation of novel 2,3-dihydrochromeno[3,4-d]imidazol-4(1H)-one derivatives as potent anticancer cell proliferation and migration agents” (Eur J Med Chem, 2016).
# Legend:
# [1] = Growth inhibition of human U87MG cells assessed as cell viability after 72 hrs by MTT assay; format: functional, cell-based, U-87MG ATCC; settings: U-87 MG
# How it was run: (§1)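 Cells were grown in DMEM or RPMI with 10% FBS and 1% penicillin/streptomycin at 37 °C, 5% CO2. They were seeded at 2000–3000 cells, rested 24 h, then exposed to a range of concentrations for 72 h. MTT (5 mg/mL stock) was added for 2–4 h at 37 °C and formazan dissolved in DMSO. A570 was read and IC50 calculated; triplicate wells, three separate experiments.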
# [2] = Growth inhibition of human PC3 cells assessed as cell viability after 72 hrs by MTT assay; format: functional, cell-based; settings: PC-3, 72 h; how it was run: as §1
# [3] = Growth inhibition of human HCT116 cells assessed as cell viability after 72 hrs by MTT assay; format: functional, cell-based; settings: HCT-116, 72 h; how it was run: as §1
SMILES,IC50 [1],IC50 [2],IC50 [3]
O=c1oc2ccc(-c3cnc4ccccc4c3)cc2c2c1[nH]c(=O)n2-c1ccccc1,35.6 µM,34 µM,31.5 µM
COc1ccc(-n2c(=O)[nH]c3c(=O)oc4ccc(-c5ccncc5)cc4c32)cc1,> 40 µM,> 40 µM,> 40 µM
N#CCc1ccc(-n2c(=O)[nH]c3c(=O)oc4ccc(-c5ccccc5)cc4c32)cc1,31.4 µM,35.3 µM,> 40 µM
N#CCc1ccc(-n2c(=O)[nH]c3c(=O)oc4ccc(-c5cccc(NS(=O)(=O)c6ccc(F)cc6)c5)cc4c32)cc1,> 40 µM,> 40 µM,> 40 µM
O=c1oc2ccc(-c3ccncc3)cc2c2c1[nH]c(=O)n2-c1ccccc1,38.7 µM,–,–
O=c1oc2ccc(-c3cccc(NS(=O)(=O)c4ccc(F)cc4)c3)cc2c2c1[nH]c(=O)n2-c1ccccc1,> 40 µM,> 40 µM,> 40 µM
CC(C)(C#N)c1ccc(-n2c(=O)[nH]c3c(=O)oc4ccc(-c5cccnc5)cc4c32)cc1,25.6 µM,38.2 µM,–
